Results: ChEMBL document CHEMBL1121974, “Structure-activity relationships of some technetium-99m labeled [(thioethyl)amino] carboxylates” (J Med Chem, 1982)

Experiments:
Mus musculus [1] = assay: Percent injected radioactivity was determined in urine after intravenous administration into the tail vein of male swiss albino mice after 60 min; assay type: ADME, organism-based; design: concentration or dose not given beside the values; conditions: in vivo, 1 h
Procedure, shortened: (§1)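 Mice weighing 20–25 g received 0.2 mL (2 μCi) and were held in metabolic cages. At 60 min they were killed with ether, with the penis ligated. Organs were γ-counted, tail counts were subtracted from the dose, and values are the mean of five ±SD.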

Mus musculus [2] = assay: Percent injected radioactivity was determined in intestine after intravenous administration into the tail vein of male swiss albino mice, after 60 min; assay type: ADME, organism-based; conditions: in vivo, 1 h; procedure, shortened: as §1
[3] = Acidity constant pK1 was measured; assay type: ADME; conditions: read-out: pK1
Procedure, shortened: (§2)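 Acid-base titration of the free ligands over a pH range, followed by the chemical shifts of nonlabile protons. Macroscopic constants were assigned to the COOH, SH and NH⁺ dissociation steps; microscopic constants were not obtained.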

[4] = Acidity constant pK2 was measured; assay type: ADME; conditions: read-out: pK2; procedure, shortened: as §2
[5] = Acidity constant pK3 was measured; assay type: ADME; conditions: read-out: pK3; procedure, shortened: as §2
Mus musculus [6] = assay: Percent injected radioactivity was determined in muscle after intravenous administration into the tail vein of male swiss albino mice after 60 min; assay type: ADME, organism-based, Muscle tissue; design: concentration or dose not given beside the values; conditions: in vivo, 1 h; procedure, shortened: as §1
Mus musculus [7] = assay: Percent injected radioactivity was determined in liver and gallbladder after intravenous administration into the tail vein of male swiss albino mice after 60 min; assay type: ADME, organism-based; design: concentration or dose not given beside the values; conditions: in vivo, 1 h; procedure, shortened: as §1
Mus musculus [8] = assay: Percent injected radioactivity was determined in kidney after intravenous administration into the tail vein of male swiss albino mice after 60 min; assay type: ADME, organism-based; conditions: in vivo, 1 h; procedure, shortened: as §1
Mus musculus [9] = assay: Percent injected radioactivity was determined in blood after intravenous administration into the tail vein of male swiss albino mice after 60 min; assay type: ADME, organism-based; conditions: in vivo, 1 h; procedure, shortened: as §1
[10] = Acidity constant pK3' was measured; assay type: ADME; conditions: read-out: pK3'; procedure, shortened: as §2

Cl.O=C(O)CNCCS
Radioactivity (Mus musculus [1]): 36.323% | Radioactivity (Mus musculus [2]): 16.702% | pKa [3]: 2.6 | pKa [4]: 8.5 | pKa [5]: 11.6 | Radioactivity (Mus musculus [6]): 6.988% | Radioactivity (Mus musculus [7]): 5.448% | Radioactivity (Mus musculus [8]): 5.318% | Radioactivity (Mus musculus [9]): 4.176%

O=C(O)C(S)C(S)C(=O)O (stereo not drawn)
Radioactivity (Mus musculus [1]): 30.04% | Radioactivity (Mus musculus [2]): 5.693% | Radioactivity (Mus musculus [6]): 24.17% | Radioactivity (Mus musculus [7]): 12.617% | Radioactivity (Mus musculus [8]): 21.823% | Radioactivity (Mus musculus [9]): 18.873%

O=C(O)CN(CCSSCCN(CC(=O)O)CC(=O)O)CC(=O)O
Radioactivity (Mus musculus [1]): 50.09% | Radioactivity (Mus musculus [2]): 8.9% | pKa [3]: 2.3 | pKa [5]: 9.2 | Radioactivity (Mus musculus [6]): 7.97% | Radioactivity (Mus musculus [7]): 3.085% | Radioactivity (Mus musculus [8]): 4.24% | Radioactivity (Mus musculus [9]): 4.64%

O=C(O)CN(CCS)CC(=O)O
Radioactivity (Mus musculus [1]): 52.11% | Radioactivity (Mus musculus [2]): 4.743% | pKa [3]: 1.9 | pKa [4]: 7.7 | pKa [5]: 10.6 | Radioactivity (Mus musculus [6]): 7.553% | Radioactivity (Mus musculus [7]): 1.92% | Radioactivity (Mus musculus [8]): 5.677% | Radioactivity (Mus musculus [9]): 3.598%

O=C(O)CN(CCS)CCN(CCS)CC(=O)O
Radioactivity (Mus musculus [1]): 39.5% | Radioactivity (Mus musculus [2]): 16.924% | pKa [3]: 1.1 | pKa [4]: 9 | pKa [5]: 11.6 | Radioactivity (Mus musculus [6]): 3.472% | pKa [10]: 4.6 | Radioactivity (Mus musculus [7]): 4.3% | Radioactivity (Mus musculus [8]): 5.62% | Radioactivity (Mus musculus [9]): 3.46%

O=C(O)CN(CCSCc1ccccc1)CC(=O)O
Radioactivity (Mus musculus [1]): 11.371% | Radioactivity (Mus musculus [2]): 58.02% | pKa [3]: 2.1 | pKa [5]: 9.1 | Radioactivity (Mus musculus [6]): 3.32% | Radioactivity (Mus musculus [7]): 8.429% | Radioactivity (Mus musculus [8]): 2.083% | Radioactivity (Mus musculus [9]): 2.627%

CCCCSCCN(CC(=O)O)CC(=O)O
Radioactivity (Mus musculus [1]): 15.967% | Radioactivity (Mus musculus [2]): 52.4% | Radioactivity (Mus musculus [6]): 4.013% | Radioactivity (Mus musculus [7]): 12.7% | Radioactivity (Mus musculus [8]): 2.767% | Radioactivity (Mus musculus [9]): 2.8%

CCSCCN(CC(=O)O)CC(=O)O
Radioactivity (Mus musculus [1]): 34.1% | Radioactivity (Mus musculus [2]): 25.533% | Radioactivity (Mus musculus [6]): 3.56% | Radioactivity (Mus musculus [7]): 8.568% | Radioactivity (Mus musculus [8]): 3.567% | Radioactivity (Mus musculus [9]): 4.55%

O=C(O)CN(CCSc1ccc2ccccc2c1)CC(=O)O
Radioactivity (Mus musculus [1]): 9.74% | Radioactivity (Mus musculus [2]): 51.3% | Radioactivity (Mus musculus [6]): 5.254% | Radioactivity (Mus musculus [7]): 22.748% | Radioactivity (Mus musculus [8]): 1.842% | Radioactivity (Mus musculus [9]): 4.41%
